Activity calls are given as the source filed them. No cut-off for these calls is given here.
Columns and labels:
A549 = assay: Antiproliferative activity against human A549 cells after 72 hrs by MTT assay; type: functional, cell-based; conditions: A549, 72 h
How it was run: (§1)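 A549 (ATCC) and PC3 cells kept in RPMI-1640 with 10% heat-inactivated FBS, 2 mM glutamine and 1 mM sodium pyruvate at 37 °C in humidified 5% CO2. Seeded at about 5000 cells/well and exposed continuously for 72 h to a range of inhibitor concentrations, with MTX as control. Viability read by MTT assay; IC50 reported.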

PC-3 = assay: Antiproliferative activity against human PC3 cells after 72 hrs by MTT assay; type: functional, cell-based; conditions: PC-3, 72 h; how it was run: as §1
Carbonic anhydrase 9 = Carbonic anhydrase 9 (Homo sapiens, UniProt Q16790); assay: Inhibition of human recombinant carbonic anhydrase 9 after 15 mins by stopped flow CO2 hydration assay
Dihydrofolate reductase = Dihydrofolate reductase (Lactobacillus casei, UniProt P00381); assay: Inhibition of Lactobacillus casei DHFR by spectrophotometric analysis; set-up: species or system Lacticaseibacillus casei
Chain of Dihydrofolate reductase (P00381 whole entry): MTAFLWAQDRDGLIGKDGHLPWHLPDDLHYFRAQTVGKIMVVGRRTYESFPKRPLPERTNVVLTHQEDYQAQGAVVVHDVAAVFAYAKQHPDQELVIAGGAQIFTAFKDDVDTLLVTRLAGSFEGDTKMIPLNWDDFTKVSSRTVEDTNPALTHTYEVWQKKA

[1] = molecular target: Dihydrofolate reductase (Lactobacillus casei) (UniProt P00381); assay: Inhibition of Lactobacillus casei DHFR at 0.5 mM by spectrophotometric analysis; conditions: Lacticaseibacillus casei
Chain of Dihydrofolate reductase (Lactobacillus casei) (P00381 whole entry): as above
How it was run: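 L. casei DHFR activity followed spectrophotometrically as the fall in absorbance at 340 nm from NADPH oxidation, with and without inhibitor, at 30 °C. Inhibitor tested at 0.5 mM, the highest concentration used.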

| Compound | IC50 (A549) | IC50 (PC-3) | Ki (Carbonic anhydrase 9) | IC50 (Dihydrofolate reductase) | inhibition [1] |
| --- | --- | --- | --- | --- | --- |
| Nc1nc(N)c2nc(CNc3ccc(S(=O)(=O)O)cc3)cnc2n1 |  | 500 µM | > 1 µM | 2 µM |  |
| Nc1nc(N)c2nc(CNc3ccc(S(N)(=O)=O)cc3)cnc2n1 |  | 550 µM | 0.0021 µM | 2.5 µM |  |
| Nc1nc(N)c2nc(CNc3ccc(C(=O)NCCc4ccc(S(=O)(=O)O)cc4)cc3)cnc2n1 |  | 500 µM | > 1 µM | 1.3 µM |  |
| CN(Cc1cnc2nc(N)nc(N)c2n1)c1ccc(C(=O)NCCc2ccc(S(N)(=O)=O)cc2)cc1 |  | 500 µM | 0.0037 µM | 1.8 µM |  |
| Nc1nc(N)c2nc(CNCCc3ccc(S(=O)(=O)O)cc3)cnc2n1 |  | 460 µM | > 1 µM |  | inactive |

Stronger by IC50 (PC-3), values ahead:

| IC50 (A549) | IC50 (PC-3) | Ki (Carbonic anhydrase 9) | IC50 (Dihydrofolate reductase) | inhibition [1] | Compound |
| --- | --- | --- | --- | --- | --- |
| 2000 µM | 400 µM | 0.0025 µM | 20 µM |  | Nc1nc(N)c2nc(CNc3ccc(C(=O)NCCc4ccc(S(N)(=O)=O)cc4)cc3)cnc2n1 |
|  | 300 µM |  |  | inactive | Nc1nc(N)c2nc(CNCCc3ccc(S(N)(=O)=O)cc3)cnc2n1 |
| 0.005 µM | 0.001 µM |  |  |  | CN(Cc1cnc2nc(N)nc(N)c2n1)c1ccc(C(=O)N[C@@H](CCC(=O)O)C(=O)O)cc1 [METHOTREXATE] |

— ChEMBL document CHEMBL1250432, “Pteridine-sulfonamide conjugates as dual inhibitors of carbonic anhydrases and dihydrofolate reductase with potential antitumor activity” (Bioorg Med Chem, 2010)
